Measurements taken from ChEMBL document CHEMBL1124865, “Synthesis and biological evaluation of a series of parenteral 3'-quaternary ammonium cephalosporins” (J Med Chem, 1990).
Converted amounts (≈) assume the structure as drawn.

What was measured:
Type in all cases: functional
Escherichia coli [1] = assay: Antibacterial activity against Escherichia coli EC14; conditions: Escherichia coli; read-out: MIC
Pseudomonas aeruginosa [2] = assay: Antibacterial activity against Pseudomonas aeruginosa X528
Pseudomonas aeruginosa [3] = assay: In vivo efficacy against Pseudomonas aeruginosa infected mice treated at 1 hr and 5 hr post infection
Pseudomonas aeruginosa [4] = assay: In vitro relative hydrolysis rate against Pseudomonas Id
Procedure, shortened: (§1)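 Spectrophotometric hydrolysis at 265 nm, substrate exposed to partially purified cell-free β-lactamase preparations; rate expressed as percentage of the cephaloridine rate.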

Escherichia coli [5] = assay: In vivo efficacy against Escherichia coli infected mice treated at 1 hr and 5 hr post infection
Enterobacter cloacae [6] = assay: Antibacterial activity against Enterobacter cloacae 265A
Escherichia coli [7] = assay: In vitro relative hydrolysis rate against Escherichia coli IIIa; procedure, shortened: as §1
Staphylococcus aureus [8] = assay: Antibacterial activity against penicillin G resistance Staphylococcus aureus
Enterobacter cloacae [9] = assay: In vitro relative hydrolysis rate against Enterobacter Ia; procedure, shortened: as §1
Staphylococcus aureus [10] = assay: In vivo efficacy against Staphylococcus aureus infections in mice
Klebsiella pneumoniae [11] = assay: microbe, parasite or virus in culture
Staphylococcus aureus [12] = assay: Antibacterial activity against penicillin G susceptible Staphylococcus aureus
Enterococcus faecium = assay: Antibacterial activity against Enterococcus faecium; conditions: Enterococcus faecium; read-out: MIC
Klebsiella pneumoniae [13] = assay: Antibacterial activity against Klebsiella pneumoniae X26; conditions: Klebsiella pneumoniae; read-out: MIC
Escherichia coli [14] = assay: In vivo efficacy against Escherichia coli infections in mice; conditions: Escherichia coli; read-out: MIC
Enterobacter cloacae [15] = assay: Antibacterial activity against Enterobacter cloacae EB5
Streptococcus pneumoniae = assay: Antibacterial activity against Streptococcus pneumoniae
Staphylococcus aureus [16] = assay: In vitro relative hydrolysis rate against Staphylococcus aureus; procedure, shortened: as §1
Pseudomonas aeruginosa [17] = assay: Antibacterial activity against Pseudomonas aeruginosa PS18
Escherichia coli [18] = assay: Antibacterial activity against Escherichia coli TEM
Pseudomonas aeruginosa [19] = assay: In vivo efficacy against Pseudomonas aeruginosa infections in mice
Staphylococcus aureus [20] = assay: In vivo efficacy against Staphylococcus aureus infected mice treated at 1 hr and 5 hr post infection
Klebsiella pneumoniae [21] = assay: In vitro relative hydrolysis rate against Klebsiella IV; procedure, shortened: as §1
Streptococcus pyogenes = assay: Antibacterial activity against Streptococcus pyogenes
Serratia marcescens = assay: Antibacterial activity against Serratia marcescens SE3
[22] = Pseudomonas aeruginosa, read-out: MIC
[23] = Pseudomonas aeruginosa, read-out: ED50
[24] = Escherichia coli, read-out: ED50
[25] = Enterobacter cloacae, read-out: MIC
[26] = Staphylococcus aureus, read-out: MIC
[27] = Klebsiella pneumoniae, read-out: MIC
[28] = Streptococcus pneumoniae, read-out: MIC
[29] = Escherichia coli, read-out: MIC
[30] = Staphylococcus aureus, read-out: ED50
[31] = Streptococcus pyogenes, read-out: MIC
[32] = Serratia marcescens, read-out: MIC

SMILES: CO/N=C(\C(=O)N[C@@H]1C(=O)N2C(C(=O)[O-])=C(C[n+]3cccc4ccccc43)CS[C@H]12)c1csc(N)n1
- MIC (Escherichia coli [1]): 0.03 µg/mL (≈ 0.0572 µM)
- MIC (Pseudomonas aeruginosa [2]; [22]): 2 µg/mL (≈ 3.81 µM)
- ED50 (Pseudomonas aeruginosa [3]; [23]): 9.5 mg/kg
- Hydrolysis rate (Pseudomonas aeruginosa [4]): 0.1
- ED50 (Escherichia coli [5]; [24]): 0.04 mg/kg
- MIC (Enterobacter cloacae [6]; [25]): 4 µg/mL (≈ 7.63 µM)
- Hydrolysis rate (Escherichia coli [7]): 0.2
- MIC (Staphylococcus aureus [8]; [26]): 1 µg/mL (≈ 1.91 µM)
- Hydrolysis rate (Enterobacter cloacae [9]): 0.1
- MIC (Staphylococcus aureus [10]; [26]): 0.5 µg/mL (≈ 0.953 µM)
- MIC (Klebsiella pneumoniae [11]; [27]): 2 µg/mL (≈ 3.81 µM)
- MIC (Staphylococcus aureus [12]; [26]): 0.5 µg/mL (≈ 0.953 µM)
- MIC (Enterococcus faecium): 128 µg/mL (≈ 244 µM)
- MIC (Klebsiella pneumoniae [13]): 0.015 µg/mL (≈ 0.0286 µM)
- MIC (Escherichia coli [14]): 0.03 µg/mL (≈ 0.0572 µM)
- MIC (Enterobacter cloacae [15]; [25]): 0.125 µg/mL (≈ 0.238 µM)
- MIC (Streptococcus pneumoniae; [28]): 0.015 µg/mL (≈ 0.0286 µM)
- Hydrolysis rate (Staphylococcus aureus [16]): 8.4
- MIC (Pseudomonas aeruginosa [17]; [22]): 4 µg/mL (≈ 7.63 µM)
- MIC (Escherichia coli [18]; [29]): 0.015 µg/mL (≈ 0.0286 µM)
- MIC (Pseudomonas aeruginosa [19]; [22]): 8 µg/mL (≈ 15.3 µM)
- ED50 (Staphylococcus aureus [20]; [30]): 0.4 mg/kg
- Hydrolysis rate (Klebsiella pneumoniae [21]): 0.8
- MIC (Streptococcus pyogenes; [31]): 0.015 µg/mL (≈ 0.0286 µM)
- MIC (Serratia marcescens; [32]): 0.125 µg/mL (≈ 0.238 µM)

SMILES: CO/N=C(\C(=O)N[C@@H]1C(=O)N2C(C(=O)[O-])=C(C[n+]3ccc(CC(=O)NO)cc3)CS[C@H]12)c1csc(N)n1 (stereo in doubt; 9)
- MIC (Escherichia coli [1]): 0.03 µg/mL (≈ 0.0548 µM)
- MIC (Pseudomonas aeruginosa [2]): 8 µg/mL (≈ 14.6 µM)
- ED50 (Pseudomonas aeruginosa [3]): 39 mg/kg
- Hydrolysis rate (Pseudomonas aeruginosa [4]): 0.1
- ED50 (Escherichia coli [5]): <0.3 mg/kg
- MIC (Enterobacter cloacae [6]): 32 µg/mL (≈ 58.4 µM)
- Hydrolysis rate (Escherichia coli [7]): 0.1
- MIC (Staphylococcus aureus [8]): 4 µg/mL (≈ 7.3 µM)
- Hydrolysis rate (Enterobacter cloacae [9]): 0.2
- MIC (Staphylococcus aureus [10]): 1 µg/mL (≈ 1.83 µM)
- MIC (Klebsiella pneumoniae [11]): 4 µg/mL (≈ 7.3 µM)
- MIC (Staphylococcus aureus [12]): 2 µg/mL (≈ 3.65 µM)
- MIC (Enterococcus faecium): 128 µg/mL (≈ 234 µM)
- MIC (Klebsiella pneumoniae [13]): 0.03 µg/mL (≈ 0.0548 µM)
- MIC (Escherichia coli [14]): 0.03 µg/mL (≈ 0.0548 µM)
- MIC (Enterobacter cloacae [15]): 0.25 µg/mL (≈ 0.457 µM)
- MIC (Streptococcus pneumoniae): 0.03 µg/mL (≈ 0.0548 µM)
- Hydrolysis rate (Staphylococcus aureus [16]): 6.9
- MIC (Pseudomonas aeruginosa [17]): 4 µg/mL (≈ 7.3 µM)
- MIC (Escherichia coli [18]): 0.03 µg/mL (≈ 0.0548 µM)
- MIC (Pseudomonas aeruginosa [19]): 16 µg/mL (≈ 29.2 µM)
- ED50 (Staphylococcus aureus [20]): 1 mg/kg
- Hydrolysis rate (Klebsiella pneumoniae [21]): 1.2
- MIC (Streptococcus pyogenes): 0.03 µg/mL (≈ 0.0548 µM)
- MIC (Serratia marcescens): 0.125 µg/mL (≈ 0.228 µM)

SMILES: CO/N=C(\C(=O)N[C@@H]1C(=O)N2C(C(=O)[O-])=C(C[n+]3cccc4ccsc43)CS[C@H]12)c1csc(N)n1
- MIC (Escherichia coli [1]): 0.03 µg/mL (≈ 0.0565 µM)
- MIC (Pseudomonas aeruginosa [2]; [22]): 4 µg/mL (≈ 7.54 µM)
- ED50 (Pseudomonas aeruginosa [3]; [23]): 13.5 mg/kg
- Hydrolysis rate (Pseudomonas aeruginosa [4]): 0
- ED50 (Escherichia coli [5]; [24]): 0.05 mg/kg
- MIC (Enterobacter cloacae [6]; [25]): 4 µg/mL (≈ 7.54 µM)
- Hydrolysis rate (Escherichia coli [7]): 0.5
- MIC (Staphylococcus aureus [8]; [26]): 2 µg/mL (≈ 3.77 µM)
- Hydrolysis rate (Enterobacter cloacae [9]): 0.1
- MIC (Staphylococcus aureus [10]; [26]): 1 µg/mL (≈ 1.88 µM)
- MIC (Klebsiella pneumoniae [11]; [27]): 4 µg/mL (≈ 7.54 µM)
- MIC (Staphylococcus aureus [12]; [26]): 1 µg/mL (≈ 1.88 µM)
- MIC (Enterococcus faecium): 128 µg/mL (≈ 241 µM)
- MIC (Klebsiella pneumoniae [13]): 0.03 µg/mL (≈ 0.0565 µM)
- MIC (Escherichia coli [14]): 0.015 µg/mL (≈ 0.0283 µM)
- MIC (Enterobacter cloacae [15]; [25]): 0.125 µg/mL (≈ 0.236 µM)
- MIC (Streptococcus pneumoniae; [28]): 0.03 µg/mL (≈ 0.0565 µM)
- Hydrolysis rate (Staphylococcus aureus [16]): 9.6
- MIC (Pseudomonas aeruginosa [17]; [22]): 8 µg/mL (≈ 15.1 µM)
- MIC (Escherichia coli [18]; [29]): 0.06 µg/mL (≈ 0.113 µM)
- MIC (Pseudomonas aeruginosa [19]; [22]): 4 µg/mL (≈ 7.54 µM)
- ED50 (Staphylococcus aureus [20]; [30]): 0.8 mg/kg
- Hydrolysis rate (Klebsiella pneumoniae [21]): 1.5
- MIC (Streptococcus pyogenes; [31]): 0.03 µg/mL (≈ 0.0565 µM)
- MIC (Serratia marcescens; [32]): 0.06 µg/mL (≈ 0.113 µM)
